Measured values of several laboratories.
Each line is one published result; the experiments were not run side by side.
HTR2A: 5-hydroxytryptamine receptor 2A (HTR2A, Homo sapiens, UniProt P28223)
BMX: Cytoplasmic tyrosine-protein kinase BMX (BMX, Homo sapiens, UniProt P51813)
OPRK1: Kappa-type opioid receptor (OPRK1, Homo sapiens, UniProt P41145)
SIGMAR1: Sigma non-opioid intracellular receptor 1 (SIGMAR1, Homo sapiens, UniProt Q99720)
SLC18A3: Vesicular acetylcholine transporter (SLC18A3, Homo sapiens, UniProt Q16572)

SMILES | target | assay | conditions | Ki
Fc1ccc2c(C3CCCNC3)noc2c1 (racemic) | HTR2A | ligand displacement, radioligand | cell membranes | 284 nM
[C-]#[O+] | cooS2 (Carboxydothermus hydrogenoformans, UniProt Q9F8A8) | enzyme activity, inhibitor |  | 5400 nM
Cn1cc(-c2cccc(N3CCc4c(sc5c4CC(C)(C)C5)C3=O)c2CO)cc(Nc2ccncn2)c1=O | BMX | enzyme activity, inhibitor, FRET |  | > 3330 nM
CCCC[C@@H](NC(=O)[C@@H](N)Cc1c(C)cc(O)cc1C)C(=O)NCC(=O)N[C@@H](Cc1ccc(F)cc1)C(=O)N(C)CCC[C@@]1(c2ccc(F)cc2)OCc2cc(C#N)ccc21 | OPRK1 | cell-free assay |  | 3 nM
CCOC(=O)C(CC)(CCCSC)NC(=O)c1ccc(C2CC2)c(Cc2ccc(F)cc2)n1 (stereo not shown) | Cannabinoid receptor 1 (CNR1, Homo sapiens, UniProt P21554) | ligand displacement, radioligand | cell membranes | 8.5 nM
CN(C)CCCC1(c2ccc(F)cc2)OCc2cc(C#N)ccc21 (stereo not shown) | SIGMAR1 | ligand displacement, radioligand |  | 182 nM
N[C@@H](C[C@]1(C(=O)O)C[C@H]2OC[C@@H](O)[C@@H](O)[C@H]2O1)C(=O)O | Glutamate receptor ionotropic, kainate 2 (Grik2, Rattus norvegicus, UniProt P42260, Y443F) | ligand displacement, radioligand |  | 895 nM
CN(CCCN1c2ccccc2CCc2ccccc21)CC(=O)c1ccc(Cl)cc1 | SIGMAR1 | ligand displacement, radioligand |  | 7090 nM
Cc1cccc(Cc2ccc3c(c2)CN(C(=O)[C@@H](N)Cc2c(C)cc(O)cc2C)CC3)c1 | OPRK1 | ligand displacement, radioligand | cell membranes | 2.7 nM
CNC(=O)[C@H]1[Se][C@@H](n2cnc3c(NCc4cccc(Cl)c4)nc(Cl)nc32)[C@H](O)[C@@H]1O | Adenosine receptor A2a (ADORA2A, Homo sapiens, UniProt P29274) | ligand displacement, radioligand | cell membranes | ~200 nM
OCCOCCN1CCN(C(c2ccccc2)c2ccc(Cl)cc2)CC1 (stereo not shown) | SIGMAR1 | ligand displacement, radioligand |  | 437 nM
Cc1cc(O)cc(C)c1C[C@H](N)C(=O)N1CCc2ccc(Cc3cccc(N)c3)cc2C1 | OPRK1 | ligand displacement, radioligand | cell membranes | 28 nM
Cc1nc2n(c(=O)c1CCN(C)CCc1c[nH]c3ccccc13)CCCC2 | HTR2A | ligand displacement, radioligand | cell membranes | 237 nM
COc1cc2c(cc1OC)CN(CCc1ccc(NC(=O)c3cccc4c(=O)c5cccc(OC)c5[nH]c34)cc1)CC2 | SIGMAR1 | ligand displacement, radioligand |  | > 10000 nM
Cn1cc(-c2cc(F)cc(N3CCn4c(cc5c4CCCC5)C3=O)c2CO)cc(Nc2ccc(N3CCN(C4COC4)CC3)cn2)c1=O | BMX | enzyme activity, inhibitor, FRET |  | 83.2 nM
CN1CCN(CCc2ccc(Cl)c(Cl)c2)CC1 | SIGMAR1 | ligand displacement, radioligand |  | 9.48 nM
CCCN1CCC[C@@H]2Cc3n[nH]cc3C[C@H]21 | SLC18A3 | ligand displacement, radioligand |  | > 1000 nM
O=C(CN1CCC(CN2Cc3ccccc3C2=O)CC1)c1ccc(F)cc1 | SIGMAR1 | ligand displacement, radioligand |  | 1740 nM
O=C(c1ccc(F)cc1)C1CCN(C2Cc3c(cccc3OCCF)CC2O)CC1 (single isomer, unassigned; (-)) | SLC18A3 | ligand displacement, radioligand |  | 6.98 nM
